The record followed here is ChEMBL document CHEMBL1158155, “Novel hexacyclic camptothecin derivatives. Part 1: synthesis and cytotoxicity of camptothecins with an A-ring fused 1,3-oxazine ring” (Bioorg Med Chem Lett, 2008).

Type in all cases: functional, cell-based
The test system of one test is BXPC-3. The test is described as follows: Cytotoxicity against human BXPC3 cells after 4 days by MTT assay. The note with it: BXPC-3, 96 h. The method in brief:
(§1)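 Panel of nine human cancer lines tested in parallel: BXPC-3 (pancreatic), NCI-446 (lung), MCF-7 (breast), HEPG-2 (liver), A549 (lung), A2780 (ovarian), Bel7402 (liver), HT-29 (colon), and KB (epidermoid carcinoma of nasopharynx). Cells were exposed for 4 days of incubation, viability was read by MTT, and values were expressed as the doses required for the response.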
For orientation: Formazan colour is commonly taken as a measure of viable cells.

The nature of test [1]: Cytotoxicity against human NCI446 cells after 4 days by MTT assay. The note with it: NCI446, 96 h. The method in brief:
as §1

A further test concerns HepG2. The test is described as follows: Cytotoxicity against human HepG2 cells after 4 days by MTT assay. The note with it: HepG2, 96 h. Summed up:
as §1

For another test, the system named is A549. Kind of test: Cytotoxicity against human A549 cells after 4 days by MTT assay. The note with it: A549, 96 h. Summed up: as §1
The next test has as its system A2780. Kind of test: Cytotoxicity against human A2780 cells after 4 days by MTT assay. Conditions: A2780, 96 h. Summed up: as §1
In a further test the test system is Bel-7402. Kind of test: Cytotoxicity against human BEL-7402 cells after 4 days by MTT assay. Conditions: Bel-7402, 96 h. Summed up: as §1
In a further test the test system is HT-29. The test is described as follows: Cytotoxicity against human HT29 cells after 4 days by MTT assay. Conditions: HT-29, 96 h. The method in brief: as §1
For another test, the system named is KB. Kind of test: Cytotoxicity against human KB cells after 4 days by MTT assay. The note with it: 96 h. The method in brief:
as §1

The next test has as its system MCF7. The test is described as follows: Cytotoxicity against human MCF7 cells after 4 days by MTT assay. The note with it: MCF7, 96 h. The method in brief: as §1

For the molecule `CCCN1COc2ccc3nc4c(cc3c2C1)Cn1c-4cc2c(c1=O)COC(=O)[C@]2(O)CC`, the IC50 was determined as 150 nM in the test on BXPC-3; 3.9 µM in test [1]; 10 nM in the test with HepG2; 110 nM in the test with A549; 90 nM in the test with A2780; 1.43 µM with Bel-7402. Moreover, the results for the IC50 in the test on HT-29 and in the test with KB were 180 nM and 670 nM, respectively.

On to `CCN1COc2ccc3nc4c(cc3c2C1)Cn1c-4cc2c(c1=O)COC(=O)[C@]2(O)CC`, for which the IC50 stood at 190 nM in the test with BXPC-3; 0.23 µM in test [1]; 210 nM in the test on MCF7; 50 nM in the test with HepG2; 160 nM with A549; 120 nM in the test with A2780. Further, the IC50 with Bel-7402 stood at 0.81 µM; in the test on HT-29, 140 nM; in the test with KB, 120 nM.

Regarding `CC[C@@]1(O)C(=O)OCc2c1cc1n(c2=O)Cc2cc3c4c(ccc3nc2-1)OCN(Cc1ccc(OC)cc1)C4`, the IC50 in the test with BXPC-3 stood at 1240 nM; in [1], 56.8 µM; in the test with HepG2, 1470 nM; with A549, 30 nM; in the test on A2780 it was 17600 nM; in the test on Bel-7402, 9.58 µM. Also, the values for the IC50 in the test with HT-29 and in the test on KB were 1680 nM and 80 nM, respectively.

Turning to `CC[C@@]1(O)C(=O)OCc2c1cc1n(c2=O)Cc2cc3c4c(ccc3nc2-1)OCN(Cc1ccccc1)C4`, the IC50 in the test with BXPC-3 came out at 210 nM; in test [1] it was 6.23 µM; in the test with MCF7, 1600 nM; with HepG2 it was 110 nM; in the test on A549 it was 80 nM; with A2780 it was 910 nM. In addition, the IC50 with Bel-7402 stood at 1.58 µM; with HT-29, 100 nM; with KB it was 40 nM.

Turning to `CC[C@@]1(O)C(=O)OCc2c1cc1n(c2=O)Cc2cc3c4c(ccc3nc2-1)OCN(c1ccccc1C)C4`, the IC50 with BXPC-3 came out at 530 nM; in test [1] it was 1.14 µM; in the test with HepG2, 180 nM; in the test on A549, 1210 nM; in the test on A2780 it was 4260 nM; in the test with Bel-7402, 6 µM. Moreover, the results for the IC50 in the test with HT-29 and in the test with KB were 220 nM and 60 nM, respectively.

Take `CC[C@@]1(O)C(=O)OCc2c1cc1n(c2=O)Cc2cc3c4c(ccc3nc2-1)OCN(c1cccc(C)c1)C4`: the IC50 is 580 nM in the test with BXPC-3; 7.03 µM in test [1]; 930 nM with HepG2; 420 nM in the test on A549; 850 nM with A2780; 5.43 µM in the test with Bel-7402. Moreover, the values for the half-inhibitory concentration (IC50) with HT-29 and with KB were 340 nM and 40 nM, respectively.

For the molecule `CC[C@@]1(O)C(=O)OCc2c1cc1n(c2=O)Cc2cc3c4c(ccc3nc2-1)OCN(c1ccc(C)cc1)C4`, the IC50 with BXPC-3 was 2050 nM; in [1], 9.39 µM; in the test with MCF7, 1640 nM; in the test on A549 it was 570 nM; in the test on A2780, 2160 nM; with Bel-7402 it was 3.86 µM. Moreover, the figures for the IC50 with HT-29 and with KB were 530 nM and 340 nM, respectively.

`CC[C@@]1(O)C(=O)OCc2c1cc1n(c2=O)Cc2cc3c4c(ccc3nc2-1)OCN(c1ccccc1OC)C4`: the IC50 amounted to 3340 nM in the test with BXPC-3; 1400 nM in the test with MCF7; 130 nM in the test on HepG2; 720 nM with A549; 2990 nM in the test with A2780; 2.23 µM in the test with Bel-7402. Besides, the values for the IC50 in the test on HT-29 and with KB were 310 nM and 290 nM, respectively.

In the case of `CC[C@@]1(O)C(=O)OCc2c1cc1n(c2=O)Cc2cc3c4c(ccc3nc2-1)OCN(c1ccc(F)cc1F)C4`, the IC50 with BXPC-3 worked out at 1570 nM; with MCF7, 4480 nM; with HepG2, 550 nM; in the test on A549, 390 nM; with A2780, 2070 nM; with Bel-7402, 4.7 µM. The IC50 was determined as 620 nM with HT-29 and 660 nM with KB.

Consider `CC[C@@]1(O)C(=O)OCc2c1cc1n(c2=O)Cc2cc3c4c(ccc3nc2-1)OCN(c1ccccc1Cl)C4`, for which the IC50 stood at 890 nM with BXPC-3; 19.2 µM in test [1]; 2000 nM with MCF7; 450 nM in the test with A549; 4100 nM with A2780; 15.2 µM with Bel-7402. Further, the IC50 in the test with HT-29 came to 1050 nM; with KB, 330 nM.

In the case of `CC[C@@]1(O)C(=O)OCc2c1cc1n(c2=O)Cc2cc3c4c(ccc3nc2-1)OCN(c1ccc(Cl)cc1)C4`, the IC50 in the test with BXPC-3 is 510 nM; in the test with MCF7, 5000 nM; in the test with HepG2 it was 170 nM; in the test on A549, 310 nM; in the test with A2780 it was 820 nM; with Bel-7402, 16.3 µM. The IC50 with HT-29 came to 210 nM; in the test on KB it was 230 nM.

Turning to `CC[C@@]1(O)C(=O)OCc2c1cc1n(c2=O)Cc2cc3c4c(ccc3nc2-1)OCN(c1ccc(F)c(F)c1F)C4`, the IC50 turned out to be 120 nM in the test with BXPC-3; 2590 nM in the test on MCF7; 280 nM in the test with A549; 1070 nM with A2780; 13.1 µM in the test on Bel-7402; 620 nM in the test on HT-29. The molecule further returned a 50% inhibitory concentration (IC50) in the test with KB of 280 nM.

As to `CC[C@@]1(O)C(=O)OCc2c1cc1n(c2=O)Cc2cc3c4c(ccc3nc2-1)OCN(c1ccc(F)c(Cl)c1)C4`, the IC50 with BXPC-3 is 920 nM; in the test on MCF7, 9510 nM; in the test with HepG2, 180 nM; in the test with A549, 560 nM; in the test on A2780, 3100 nM; in the test on Bel-7402, 3.06 µM. For the same molecule, the results for the IC50 in the test on HT-29 and in the test with KB were 1130 nM and 620 nM, respectively.

Consider `CC[C@@]1(O)C(=O)OCc2c1cc1n(c2=O)Cc2cc3c4c(ccc3nc2-1)OCN(Cc1ccc(F)cc1)C4`, for which the IC50 with BXPC-3 came to 1730 nM; in test [1] it was 43.2 µM; in the test on MCF7, 650 nM; with HepG2, 140 nM; with A549, 120 nM; with A2780, 11600 nM. Moreover, the IC50 is 5.22 µM with Bel-7402, 1190 nM in the test with HT-29 and 60 nM in the test with KB.

In the case of `CC[C@@]1(O)C(=O)OCc2c1cc1n(c2=O)Cc2cc3c4c(ccc3nc2-1)OCN(C)C4`, the IC50 was determined as 480 nM with BXPC-3; 37.3 µM in test [1]; 4520 nM in the test with MCF7; 640 nM with HepG2; 410 nM in the test with A549; 530 nM with A2780. The IC50 with Bel-7402 was found to be 1.67 µM; in the test with HT-29, 690 nM; in the test with KB it was 670 nM.

As to `CCCCN1COc2ccc3nc4c(cc3c2C1)Cn1c-4cc2c(c1=O)COC(=O)[C@]2(O)CC`, the IC50 is 970 nM in the test with BXPC-3; 10.1 µM in test [1]; 550 nM in the test with MCF7; 350 nM in the test with HepG2; 200 nM in the test with A549; 3190 nM with A2780. In addition, the IC50 came to 4.01 µM in the test with Bel-7402, 130 nM in the test on HT-29 and 90 nM in the test with KB.

Consider `CC[C@@]1(O)C(=O)OCc2c1cc1n(c2=O)Cc2cc3c4c(ccc3nc2-1)OCN(c1ccc(OC)cc1)C4`, for which the half-inhibitory concentration (IC50) in the test with BXPC-3 amounted to 420 nM; in test [1], 14.5 µM; with HepG2, 120 nM; in the test on A549, 270 nM; with A2780, 1120 nM; with Bel-7402, 4.99 µM. In addition, the IC50 in the test with HT-29 is 310 nM; in the test with KB, 230 nM.

For the molecule `CC[C@@]1(O)C(=O)OCc2c1cc1n(c2=O)Cc2cc3c4c(ccc3nc2-1)OCN(c1ccccc1)C4`, the IC50 in the test with BXPC-3 stood at 190 nM; in the test with MCF7, 2750 nM; in the test on HepG2, 30 nM; in the test with A549, 770 nM; in the test with A2780, 3430 nM; with Bel-7402, 7.13 µM. Also, the 50% inhibitory concentration (IC50) in the test with HT-29 came to 480 nM; with KB it was 670 nM.

`CC[C@@]1(O)C(=O)OCc2c1cc1n(c2=O)Cc2cc3ccccc3nc2-1` [CAMPTOTHECIN]: the 50% inhibitory concentration (IC50) is 240 nM in the test with BXPC-3; 3.28 µM in [1]; 200 nM with MCF7; 130 nM in the test with HepG2; 10 nM in the test with A549; 200 nM in the test on A2780. Further, the results for the IC50 with Bel-7402, in the test on HT-29 and in the test on KB were 0.17 µM, 90 nM and 3 nM, respectively.

Turning to `CC[C@@]1(O)C(=O)OCc2c1cc1n(c2=O)Cc2cc3c(CN(C)C)c(O)ccc3nc2-1` [TOPOTECAN], the IC50 was found to be 620 nM in the test with BXPC-3; 10.1 µM in [1]; 1200 nM in the test with MCF7; 220 nM in the test on A549; 3350 nM with A2780; 3.13 µM in the test on Bel-7402. For the same molecule, the IC50 with HT-29 came out at 880 nM; with KB, 220 nM.

A word on the IC50: it is the midpoint of a concentration-inhibition curve. Read a low IC50 as greater potency in that assay.
